In the EternaBench riboswitch data:

Test system: MS2 coat protein
Assay: apparent Kd, MS2 coat protein; higher = weaker binding; RNA-MaP array; FMN 200 µM where present
Method in brief: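 The apparent Kd comes from binding curves fitted cluster by cluster, filtered, and summarised as a median. Those curves followed SNAP-549-labelled MS2 coat protein from 0.7 or 1.5 nM, doubling to 3 µM, on Illumina sequencing-chip clusters where stalled E. coli RNA polymerase had transcribed the designs, without and then with constant ligand. The buffer was 100 mM Tris-HCl pH 7.5, 80 mM KCl, 4 mM MgCl2, BSA, DTT, yeast tRNA and Tween-20, and green signal was normalised to red-channel RNA signal and control-cluster median Fmax.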

[1] = designed as: OFF switch for flavin mononucleotide, no ligand
[2] = ligand present: flavin mononucleotide, designed as: OFF switch for flavin mononucleotide
[3] = designed as: ON switch for flavin mononucleotide, no ligand
[4] = ligand present: flavin mononucleotide, designed as: ON switch for flavin mononucleotide

Sequence	apparent Kd [1] [nM]	apparent Kd [2] [nM]	apparent Kd [3] [nM]	apparent Kd [4] [nM]
UUUGUCUGUGUGAGGAUAUACUUUGUUUGGUCGUUGUAGAAGGCACAUGAGGAUCACCCAUGUAUUUUGUUGUG	28.7	31.7		
GGAGGACAUGAGGAUCACCCAUGUGGAUGGGCGCUAGGAUAUGCGAGAGGGAAGAGUGGAGCAGAAGGAGUGGGUU			50.8	47.3
UCAUGAUGGAAGAAGGGAGUCGUGCAUGACAACUCAGGAUAUUUCACAUGAGGAUCACCCAUGUCGAAGUAACAGUGUUGAUCA	23.9	45.8		
AUGGUUCGGUCAGGAUAUCGUAGAUUGAAUAGUAUGAUUUACAUGAGGAUCACCCAUGUUACAUACGAGAAGGGACCGAAUCAU	15.5	10.4		
GGAGCCGGCACUGAGGAUAUUCAUAUUAAAACAUGAGGAUCACCCAUGUAGGCCAGAAGGCCUUGGGAGAAGGCAGGUCGGCCCG			381	28.4
AGAUCCUGAGUCAGGAUAUAGAGGCGAAAGCCUGGCUAGAAGGGACAUGAGGAUCACCCAUGUGGGUUCGUGCC	20.2	66.5		
ACAUGAGGAUCACCCAUGUGAGGAUCACCCAUGUUAUAUUUCAGAAGGCUCGUUUGUUUGAGGAGAGAGGAUAUGGAAUAUAGG	127	84.7		
GACUGAUUGUAGAAGGUACUUGACAAUAUAUUUAAUUAUUGUAGACAUGAGGAUCACCCAUGUAGUAAGGAUAUACUUAUAACA			18.4	9.96
GUCGUGUAAGGAUAUGCAUCGAGGUAGCGAAUGUUGCAGGUGUAGAAGGUACAUGAGGAUCACCCAUGUAAUGU	22.2	30.1		
UGUGUGAGACAGGAUAUGCUGGUUGUGUGGCGGGUAGAAGGGUCUACAUGAGGAUCACCCAUGUGGCCGGUUGG	22	22.8		
UAUCUAGGCGAAGGAUAUCCGUCGCGAGAUACUGGAGAAGGUCGCCUUGAUACAUGAGGAUCACCCAUGUGGCGGGUGAACCAA	37.9	16.4		
AAAAAAAAAACUGAGGAUAUCAGGGAUGGUACAUGAGGAUCACCCAUGUUGGCGGGCGAAGAAACUGAGAAGGCAGAAAAAAAAAA			114	111
UAAAAGACUAGCAAAUAAUCCUUCACAUGAGGAUCACCCAUGUAGGAUAUGAGCAGAAAAUCUGCUCAGAAGGACAUGCUAGUC	3.22	3.68		
CGGGCGGGAGGAUAUGCGUGGAUUGUUCUCGUAUGGUGUCUACAUGAGGAUCACCCAUGUAGAAGGCUUGUUUG	14.1	16.7		
CUAAGUGCCGGAGGAUAUACAUGAGGAUCACCCAUGUCAGUCUGUUUACAUGUAGAAGGCCGGCGAACAAAGGACUUGCCAAGA	48.1	298		
CAAUUUAUAGCAGGAUAUAUAAUACAAUGAUUAAUAGAAGGGUUUAAUACAUGAGGAUCACCCAUGUCAUGUGUCAUAAUAACC	33.4	28.8		
GAUCUGACAGGAUAUACAUGAGGAUCACCCAUGUGCGAGCUAGCGAAAGCUAGCUUAGGUAGAAGGGUCAGAUC	12.2	18.1		
GGGUACAUCGGAGGAUAUCAUGUAAAUACAUGAGGAUCACCCAUGUCGACGGAGACAUCGGAGAUUGAGAAGGCCGAUGUACCG			42.2	367
UUGAUAAAUUAGAAGGCGUGAUAAAAUACAAUAAACAUGAGGAUCACCCAUGUGUACCCAUGUUAUGAGGAUAUAGACAUUUAU			365	245

Sequence	apparent Kd [1] [nM]	apparent Kd [2] [nM]	apparent Kd [3] [nM]	apparent Kd [4] [nM]
ACGAUGUCAGGAUAUCGAUCACGGGUCUGAAGACACGUGUUUGAGAAGGGACAUGAGGAUCACCCAUGUGUCUA	43.6	223		
GCUAUGUCAGGAUAUGCUAGUGCUAGUGAAAGCUAGUGCUAGUAGAAGGGACAUGAGGAUCACCCAUGUGUAGU	108	374		
GUGUGAUUAAGAGGAUAUAUACAACAUGAGGAUCACCCAUGUACCCGUGUAGUAGAAGGUUUGUUUUUAUAUAAUAAUAUAAUU			29.3	27.9
AGCUAGUCAGGAUAUACGAACAUGUCGAAAGACGUGAGGGAACAUGAGGAUCACCCAUGUAGAAGGGACUAGCA	30.6	36.2		
GCCUCACAUGAGGAUCACCCAUGUCAGGAUAUAGGAGACGGCAGAAAUCCUGCCAUCGCUAGAAGGGACUGGCA	23.9	105		
CUGAGGUCAGGAUAUGCAUGGCGGGACUUGCGUCGUGGCGUGCAGAAGGGACAUGAGGAUCACCCAUGUGGAGA	88.5	203		
AUGUCCUGAGGAUAUGGUCCAUUACACAUGAGGAUCACCCAUGUGGGUCUCGCCUGUAGGCCAGAAGGUAGGUCUU	52.8	49.5		
UGGUACUAGGGAGGAUAUGGGAAGAUACAUGAGGAUCACCCAUGUUUAAGAAUGCCGAGAGGCAACUAGAAGGCCCUAGUACCU			1050	45.3
AACAACCUAGGAUAUACAUGAGGAUCACCCAUGUUACUACUGGGUAAUCCCAAUUCGAGUAGAAGGAGGAUCAA	47.7	87		
UUUGUAUAGGUAGGAUAUACUUUCAAUUUUUUUUUCCUUACAUGAGGAUCACCCAUGUUUACAUUGUAGAAGGACCUCAUUGUU	250	326		
UUAAUUCGAAACAUGAGGAUCACCCAUGUGUUGUGGUUAAUAUAGGAUAUGUGGAUACUUUUUUGACAGAAGGAUGAUGGUACU			13.3	11.6
AGAUCACAUGAGGAUCACCCAUGUGAGGAUAUGAUACUAUGUACUUCGGUACAUAGUAUCAGAAGGCAUAUGAA	27.7	33.4		
CUUUUGUGAGGAUAUUAGUAGUAAAAAAAUAAAAUUACUACUGAGAAGGCACAUGAGGAUCACCCAUGUUCCUU	14.8	39		
AUUGUAGUUGUGAGGAUAUCGUUGAUUUUUUGAAACGAGAAGGCACAUGAGGAUCACCCAUGUUAGUUGUUGGU	84	212		
AACCAGUUGGUAGGAUAUGGUGCAGUGCUCGUACCAGAAGGACCAACAUGAGGAUCACCCAUGUUGGAAAGUCAACAUUAAUGA	6.23	16.4		
CAGACCUACGCAGGAUAUCUUGGGUGUUUCAUGGCAAGAGUCGGUACAUGAGGAUCACCCAUGUAAGAGAAGGGCGUUGCUAAA	404	83		
AUUAUGACCGAGUUAUAGUUCCAAACAUGAGGAUCACCCAUGUAGGAUAUCAGCACGAUAAGUGCUGAGAAGGACAUCUCGGUC	14.9	16.1		
GAUCAACAUGAGGAUCACCCAUGUCAGGAUAUGAUACUAUGUACUUCGGUACAUAGUAUCAGAAGGGACAGAUC	122	296		
ACAAAUGGAGGAUAUACAUGAGGAUCACCCAUGUUUAUCCUACAUAUGUGAUAAUAAUGUAGAAGGCCAUUUGA	12.5	16.2		

Sequence	apparent Kd [1] [nM]	apparent Kd [2] [nM]	apparent Kd [3] [nM]	apparent Kd [4] [nM]
CCUGGAUCAUGAGGAUAUGGCACCUUAUUGGUGCCAGAAGGCAUGUCUCUUGACAUGAGGAUCACCCAUGUAAUAAAUUCCAGG			1020	124
CGCUGGUGACAGCAUCCAUCAAAACAUGAGGAUCACCCAUGUAGAAGGCUGUACGGUUACCGUACAGAGGAUAUACAAUGAUGC	15.1	28.4		
UUAAUGUGAGGAUAUCAGGUGUGCUAGAGUACUGGUACAUCUGAGAAGGCACAUGAGGAUCACCCAUGUUCUUC	36.9	110		
UUGGACGUCGUAGGAUAUGUAGGAUAUUCCUACAUGAGGAUCACCCAUGUUGACAAGGAAGAAGGACAGAAGGACGAUGUCCAU			5.37	3.37
GUGUACAGAGGAUAUACAUAAGCUAGGAAACUAGCAUCUUCACAUGAGGAUCACCCAUGUAGAAGGCUGUACAC	19.8	78.5		
ACUGUUAGAGUCUUCCUUAUCACAUGAGGAUCACCCAUGUGGAGAAGGGACUGUAUCGUUAUCAGUUAGGAUAUCCAUGUGUGC	4.62	4.72		
CUACAUGAGGAUCACCCAUGUGCACGCCAGAUCGGUGUGCGCAGAAGGGCCAUGGAGAAAGCCAGGCAGGAUAUGCAAAGGGCU			353	162
AAAACAUGAGGAUCACCCAUGUAAAGAUCGGUUAAUAGAGGUGAGGAUAUACUAAAUUUUGGGUGGUAGAAGGCACUGGGUACA			187	122
AAAUAUAAGCGAGGAUAUAUACAUGAGGAUCACCCAUGUCCCAUGUCAUGAGCAUCAGCCAUGUAGUAGAAGGCGCACAUGAGG	100	53.5		
UGUCGGAGCAGAGGAUAUUACAUGAGGAUCACCCAUGUAUGAACCAAUAGCUGGUAACAGCAAUGUAAGAAGGCUGCUCCGACA	14.1	176		
GUAUGUAAGGAGAAGGGCUACUGGUUGAAACCUGCGGCCUCUGGAACAUGAGGAUCACCCAUGUAGCAGGAUAUCCUUGCGUGA	222	22.9		
CAGCGAUAGCUGAACAAUCUAUCUGAGGAUAUUCAUAAAACAUGAGGAUCACCCAUGUGAAAUUGGGAGAAGGCAGAUAGAUUG			7.7	4.42
GUUGGCUGAGGAUAUGCUUGCGUGCUUUUGUGUCGCGGGUGACAUGAGGAUCACCCAUGUAGAAGGUGGUCGGC	818	673		
GGACCACAUCAGGAUAUGACUAGCCUCGGCUAGUCAGAAGGGAUGACAUGAGGAUCACCCAUGUGAUCAGGUCC	67.9	110		
AGGAGAAAUGUAGGAUAUGGGCGGAUAUAUGGGCAAAGCGCAUAUAUCCGCCCAGAAGGACAUGAGGAUCACCCAUGUUUCCCU	11.1	13.3		
GGAAAACAUGAGGAUCACCCAUGUGAGGAUAUCGAUGUCCAAAAAAAGGUGCGGGACUCGAGAAGGCACUUGGA	55.6	47		
UUAAUUUGAGGAUAUACAUUUAACCACAUGAGGAUCACCCAUGUAAUAUCAUGUAUUUGUGUAGAAGGCAGAAUGC	18.8	17.5		
UUUUAACAUGAGGAUCACCCAUGUGAGGAUAUCGAAAUUUAUAUUUAUAUUUAUAUUUCGAGAAGGCACAUUUU	176	156		
